According to ChEMBL document CHEMBL2311482, “Antiproliferative and apoptotic effects of compounds from the flower of Mammea siamensis (Miq.) T. Anders. on human cancer cell lines” (Bioorg Med Chem Lett, 2013):
Active and inactive are the calls of the source. No cut-off for these calls is given here.

Assays:
HL-60 [1] = experiment: Induction of apoptosis in human HL60 cells assessed as DNA fragmentation at 12.5 uM after 24 hrs by agarose gel electrophoresis; assay type: functional, cell-based
Procedure, shortened: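 HL-60 cells treated with 12.5 µM compound for 24 h; DNA extracted and laddering resolved by agarose gel electrophoresis against a 100 bp marker; representative of three independent experiments.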

U-937 = experiment: Cytotoxicity against human U937 cells assessed as cell viability after 24 hrs by MTT assay; assay type: functional, cell-based; conditions: U-937, 24 h
Procedure, shortened: (§1)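 Cells exposed to compounds at 3.125 to 50 µM for 24 h; proliferation read by MTT assay; IC50 (µM) reported. Panel: leukemia lines HL-60, U937, THP-1, Jurkat; stomach KATO III; colon HCT-15; hepatoma HepG2; normal skin fibroblasts NB1RGB and HF-19.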

[2] = Cytotoxicity against human HF19 cells assessed as cell viability after 24 hrs by MTT assay; assay type: cell-based; conditions: HF19, 24 h; procedure, shortened: as §1
HL-60 [3] = experiment: Cytotoxicity against human HL60 cells assessed as cell viability after 24 hrs by MTT assay; assay type: functional, cell-based; conditions: HL-60, 24 h; procedure, shortened: as §1
HCT-15 = experiment: Cytotoxicity against human HCT15 cells assessed as cell viability after 24 hrs by MTT assay; assay type: functional, cell-based; conditions: HCT-15, 24 h; procedure, shortened: as §1
[4] = Cytotoxicity against human NB1RGB cells assessed as cell viability after 24 hrs by MTT assay; assay type: cell-based; procedure, shortened: as §1
[5] = Cytotoxicity against human KATO III cells assessed as cell viability after 24 hrs by MTT assay; assay type: functional, cell-based; procedure, shortened: as §1
THP-1 = experiment: Cytotoxicity against human THP1 cells assessed as cell viability after 24 hrs by MTT assay; assay type: functional, cell-based; conditions: THP-1, 24 h; procedure, shortened: as §1
Jurkat = experiment: Cytotoxicity against human Jurkat cells assessed as cell viability after 24 hrs by MTT assay; assay type: functional, cell-based; procedure, shortened: as §1
HepG2 = experiment: Cytotoxicity against human HepG2 cells assessed as cell viability after 24 hrs by MTT assay; assay type: functional, cell-based; conditions: HepG2, 24 h; procedure, shortened: as §1
HL-60 [6] = experiment: Induction of apoptosis in human HL60 cells assessed as activation of caspase 3 at 12.5 uM by Western blot analysis; assay type: functional, cell-based; conditions: TDE = time-dependent effect
Procedure, shortened: (§2)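 HL-60 cells given 12.5 µM compound for 6–24 h, then lysed; caspase-3 and PARP (cleavage) probed by Western blot with β-actin as loading control; representative of three independent experiments.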

HL-60 [7] = experiment: Induction of apoptosis in human HL60 cells assessed as DNA fragmentation at 12.5 uM by agarose gel electrophoresis; assay type: functional, cell-based; conditions: TDE = time-dependent effect
Procedure, shortened: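 Time course: HL-60 cells exposed to 12.5 µM compound for 6–24 h; DNA fragmentation assessed by agarose gel electrophoresis; representative of three independent experiments.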

HL-60 [8] = experiment: Induction of apoptosis in human HL60 cells assessed as chromatin condensation at 12.5 uM after 24 hrs by Hoechst 33258 staining-based fluorescent microscopy; assay type: functional, cell-based
Procedure, shortened: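 Nuclear morphology: HL-60 cells treated 24 h with 12.5 µM compound, stained with Hoechst 33258, and viewed by fluorescence microscopy at ×400; representative of three independent experiments.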

HL-60 [9] = experiment: Induction of apoptosis in human HL60 cells assessed as PARP cleavage at 12.5 uM by Western blot analysis; assay type: functional, cell-based; conditions: TDE = time-dependent effect; procedure, shortened: as §2
HL-60 [10] = experiment: Induction of apoptosis in human HL60 cells assessed as DNA fragmentation at 12.5 uM after 24 hrs by agarose gel electrophoresis in presence of caspase inhibitior Z-VAD-FMK and Z-DEVD-FMK; assay type: functional, cell-based
Procedure, shortened: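 HL-60 cells pretreated 1 h with 50 µM caspase inhibitor (z-VAD-FMK, broad; z-DEVD-FMK, caspase-3), then given 12.5 µM compound for 24 h; DNA fragmentation by agarose gel electrophoresis; representative of three independent experiments.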

Compound	Activity (HL-60 [1])	IC50 (U-937) [µM]	IC50 [2] [µM]	IC50 (HL-60 [3]) [µM]	IC50 (HCT-15) [µM]	IC50 [4] [µM]	IC50 [5] [µM]	IC50 (THP-1) [µM]	IC50 (Jurkat) [µM]	IC50 (HepG2) [µM]	Activity (HL-60 [6])	Activity (HL-60 [7])	Activity (HL-60 [8])	Activity (HL-60 [9])	Activity (HL-60 [10])
O=c1cc(-c2ccc(O)c(-c3c(O)cc(O)c4c(=O)cc(-c5ccc(O)cc5)oc34)c2)oc2cc(O)cc(O)c12 [AMENTOFLAVONE]	inactive	> 50	> 50	> 50	> 50	> 50	> 50	> 50	> 50	> 50	–	–	–	–	–
CCCC(=O)c1c(O)c(C/C=C(\C)CCC=C(C)C)c(O)c2c([C@@H](O)CC)cc(=O)oc12 [KAYEASSAMIN A]	Active	19.9	> 50	11.9	> 50	> 50	12	16.7	19.8	> 50	tde	tde	Active	tde	inactive
CCC(C)C(=O)c1c(O)c2c(c3c([C@@H](O)CC)cc(=O)oc13)OC(C(C)(C)O)C2 (some centres not stated)	inactive	33.4	> 50	29.2	> 50	> 50	> 50	40.6	> 50	> 50	–	–	–	–	–
CCCC(=O)c1c2c(c3oc(=O)cc(CCC)c3c1O)C=CC(C)(C)O2	inactive	47.6	> 50	37.2	> 50	> 50	> 50	> 50	> 50	> 50	–	–	–	–	–
O=c1cc(-c2ccc(O)cc2)oc2cc(O)c([C@@H]3O[C@H](CO)[C@@H](O)[C@H](O)[C@H]3O)c(O)c12 [ISOVITEXIN]	inactive	> 50	> 50	> 50	> 50	> 50	> 50	> 50	> 50	> 50	–	–	–	–	–
CCC(C)C(=O)c1c(O)c(C/C=C(\C)CCC=C(C)C)c(O)c2c([C@@H](O)CC)cc(=O)oc12 (some centres not stated) [SURANGIN C]	Active	27.6	> 50	13.3	> 50	> 50	10.6	21.5	23.1	> 50	–	–	Active	–	–
CCC(C)C(=O)c1c(O)c(CC=C(C)C)c(O)c2c([C@@H](O)CC)cc(=O)oc12 (some centres not stated)	Active	18.8	> 50	13.7	> 50	> 50	24.1	9.23	29.9	> 50	–	–	Active	–	–
